ChEMBL document CHEMBL1123173, “Synthesis and antiherpes virus activity of phosphate and phosphonate derivatives of 9-[(1,3-dihydroxy-2-propoxy)methyl]guanine” (1986)
The source made the active and inactive calls. No cut-off for these calls is given here.

Columns and labels:
MRC5 = assay: In vitro antiviral activity was measured against HCMV(AD-169) in MRC5 cells; type: functional; settings: Homo sapiens, read-out: ID50 (the source's name)
Mus musculus [1] = assay: Effect of oral treatment with compound on HSV-2 induced mortality in mice at 10 mg/kg dose; type: functional
Summary of the method: (§1)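 Female Swiss-Webster mice, about 20 g, infected intraperitoneally with 5×10^4 PFU of HSV-2 strain G (about ten LD50). Oral dosing once every 24 h for 4 days, starting 24 h post-infection, with a saline-treated control group. Groups of 19–20 mice. Survivors were scored and compared by Fisher exact test. Mean survival time (days ± SD) was compared by Mann-Whitney U test. NS means p > 0.05.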

Mus musculus [2] = assay: Effect of subcutaneous treatment with compound on HSV-2 induced mortality in mice at 15 mg/kg dose; type: functional
Summary of the method: (§2)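 Female Swiss-Webster mice, about 20 g, challenged intraperitoneally with 5×10^4 PFU of HSV-2 strain G (about ten LD50). Subcutaneous dosing once daily for 4 days, beginning 24 h after infection, with a saline control group. 15 mice per group. Survivor numbers were compared by Fisher exact test and mean survival time (± SD) by Mann-Whitney U test. NS means p > 0.05.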

Mus musculus [3] = assay: Effect of on mean survival time upon oral treatment on HSV-2 induced mortality in mice at 10 mg/kg dose; type: functional; summary of the method: as §1
Mus musculus [4] = assay: Effect of on mean survival time upon oral treatment on HSV-2 induced mortality in mice at 20 mg/kg dose; type: functional; summary of the method: as §1
Mus musculus [5] = assay: Effect of on mean survival time upon oral treatment on HSV-2 induced mortality in mice at 5 mg/kg dose; type: functional; summary of the method: as §1
Mus musculus [6] = assay: Effect of subcutaneous treatment with compound on HSV-2 induced mortality in mice at 1.5 mg/kg dose; 8/15; type: functional; summary of the method: as §2
Mus musculus [7] = assay: Effect of oral treatment with compound on HSV-2 induced mortality in mice at 5 mg/kg dose; type: functional; summary of the method: as §1
Mus musculus [8] = assay: Effect of oral treatment with compound on HSV-2 induced mortality in mice at 5 mg/kg dose; 0/19; type: functional; summary of the method: as §1
Mus musculus [9] = assay: Effect of oral treatment with compound on HSV-2 induced mortality in mice at 10 mg/kg dose; NS=Not significant; type: functional, organism-based; set-up: dose 10 mg/kg; summary of the method: as §1
Mus musculus [10] = assay: Effect of oral treatment with compound on HSV-2 induced mortality in mice at 20 mg/kg dose; type: functional; summary of the method: as §1
Mus musculus [11] = assay: (§3) Effect of oral treatment with compound on HSV-2 induced mortality in mice at 5 mg/kg dose; NS=Not significant; type: functional, organism-based; set-up: dose 5 mg/kg; summary of the method: as §1
Mus musculus [12] = assay: Effect of subcutaneous treatment with compound on HSV-2 induced mortality in mice at 1.5 mg/kg dose; type: functional; summary of the method: as §2
Mus musculus [13] = assay: Effect of subcutaneous treatment with compound on HSV-2 induced mortality in mice at 5 mg/kg dose; type: functional; summary of the method: as §2
Mus musculus [14] = assay: Effect of subcutaneous treatment with compound on HSV-2 induced mortality in mice at 15 mg/kg dose; 15/15; type: functional; summary of the method: as §2
Mus musculus [15] = assay: Effect of subcutaneous treatment with compound on HSV-2 induced mortality in mice at 5 mg/kg dose; 10/15; type: functional; summary of the method: as §2
Mus musculus [16] = assay: Effect of oral treatment with compound on HSV-2 induced mortality in mice at 10 mg/kg dose; 6/20; type: functional; summary of the method: as §1
Mus musculus [17] = assay: Effect of oral treatment with compound on HSV-2 induced mortality in mice at 20 mg/kg dose; 11/20; type: functional; summary of the method: as §1
Vero [18] = assay: In vitro anticellular activity was measured against vero cells; type: functional; settings: Chlorocebus sabaeus, read-out: ID50 (the source's name)
Summary of the method: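 Cell proliferation assay in uninfected Vero cells.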

Vero [19] = assay: In vitro antiviral activity was measured against HSV-1 (F delta 305) in Vero cells; type: functional; settings: Chlorocebus sabaeus, read-out: ID50 (the source's name)
Vero [20] = assay: In vitro antiviral activity was measured against HSV-1 (MP-PAA/DHPG) in Vero cells; type: functional; settings: Chlorocebus sabaeus, read-out: ID50 (the source's name)
Vero [21] = assay: In vitro antiviral activity was measured against HSV-2(G) in Vero cells; type: functional; settings: Chlorocebus sabaeus, read-out: ID50 (the source's name)
Vero [22] = assay: In vitro antiviral activity was measured against HSV-1(F) in Vero cells; type: functional; settings: Chlorocebus sabaeus, read-out: ID50 (the source's name)
Mus musculus [23] = assay: as §3; type: functional, organism-based; set-up: dose 5 mg/kg; remark: listed apart in the source
Summary of the method: (§4)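 Female Swiss-Webster mice (ca. 20 g) infected intraperitoneally with 5×10^4 PFU HSV-2 strain G (about ten 50% lethal doses). Oral dosing once every 24 h for 4 days, starting 24 h postinfection; saline controls. Survivors/total recorded, survivor increase tested by Fisher exact test; mean survival time (days ± standard deviation) compared by Mann-Whitney U test.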

Mus musculus [24] = assay: Effect of oral treatment with compound on HSV-2 induced mortality in mice at 5 mg/kg dose; 1/19; type: functional; summary of the method: as §1
Mus musculus [25] = assay: Effect of oral treatment with compound on HSV-2 induced mortality in mice at 20 mg/kg dose; 12/20; type: functional; summary of the method: as §1
Mus musculus [26] = assay: Effect of oral treatment with compound on HSV-2 induced mortality in mice at 10 mg/kg dose; 2/20; type: functional; summary of the method: as §1
Mus musculus [27] = assay: Effect of subcutaneous treatment with compound on HSV-2 induced mortality in mice at 30 mg/kg dose; type: functional; summary of the method: as §2
Mus musculus [28] = assay: (§5) Effect of subcutaneous treatment with compound on HSV-2 induced mortality in mice at 5 mg/kg dose; NS=Not significant; type: functional, organism-based; set-up: dose 5 mg/kg
Summary of the method: as §4, with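 “Subcutaneous” for “Oral”, “daily” for “every 24 h”, “recorded,” for “recorded, survivor increase tested by”, “test for survival;” for “test;”, “(±” for “(days ±”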

Mus musculus [29] = assay: Effect of subcutaneous treatment with compound on HSV-2 induced mortality in mice at 15 mg/kg dose; NS=Not significant; type: functional, organism-based; set-up: dose 15 mg/kg; summary of the method: as §2
Mus musculus [30] = assay: Effect of subcutaneous treatment with compound on HSV-2 induced mortality in mice at 30 mg/kg dose; NS=Not significant; type: functional, organism-based; set-up: dose 30 mg/kg; summary of the method: as §2
Mus musculus [31] = assay: as §5; type: functional, organism-based; set-up: dose 5 mg/kg; summary of the method: as §2; remark: listed apart in the source
Mus musculus [32] = assay: Effect of subcutaneous treatment with compound on HSV-2 induced mortality in mice at 15 mg/kg dose; 0/15; type: functional; summary of the method: as §2
Mus musculus [33] = assay: Effect of subcutaneous treatment with compound on HSV-2 induced mortality in mice at 30 mg/kg dose; 2/15; type: functional; summary of the method: as §2
Mus musculus [34] = assay: Effect of subcutaneous treatment with compound on HSV-2 induced mortality in mice at 5 mg/kg dose; 2/15; type: functional; summary of the method: as §2

SMILES | IC50 (MRC5) [µM] | MST increase (Mus musculus [1]) | MST increase (Mus musculus [2]) | MST (Mus musculus [3]) [days] | MST (Mus musculus [4]) [days] | Survivor increase (Mus musculus [9]) | Survivor increase (Mus musculus [10]) | p-value for mean survival time increase (Mus musculus [10]) | Survivor increase (Mus musculus [11]) | IC50 (Vero [18]) [µM] | IC50 (Vero [19]) [µM] | IC50 (Vero [20]) [µM] | IC50 (Vero [21]) [µM] | IC50 (Vero [22]) [µM] | other results
Nc1nc2c(ncn2COC(CO)CO)c(=O)[nH]1 [GANCICLOVIR] | 5 | <0.025 | <0.001 | 10.9 | 11.9 | inactive | 0.005 | <0.01 | inactive | 450 | 10 | 125 | 1.6 | 0.2 | Survivor increase (Mus musculus [2]): <0.001; MST (Mus musculus [5]; 5 mg/kg): 11.3 days; Survivors (Mus musculus [6]): 8; MST increase (Mus musculus [7]): <0.01; Survivors (Mus musculus [8]): 0; MST increase (Mus musculus [12]): <0.001; Survivor increase (Mus musculus [12]): 0.01; MST increase (Mus musculus [13]): <0.001; Survivor increase (Mus musculus [13]): <0.001; Survivors (Mus musculus [14]): 15; Survivors (Mus musculus [15]): 10; Survivors (Mus musculus [16]): 6; Survivors (Mus musculus [17]): 11
Nc1nc(O)c2ncn(COC(CO)COP(=O)(O)O)c2n1 (centres undefined) | 12 | <0.01 | – | 11.3 | 10.5 | inactive | 0.002 | <0.001 | inactive | 700 | 6 | > 200 | 1.7 | 0.2 | MST increase (Mus musculus [23]): inactive; MST (Mus musculus [5]): 10 days; Survivors (Mus musculus [24]): 1; Survivors (Mus musculus [25]): 12; Survivors (Mus musculus [26]): 2
Nc1nc(N)c2ncn(COC3COP(=O)(O)OC3)c2n1 (centres undefined) | – | – | 0.025 | – | – | – | – | – | – | – | 80 | – | > 100 | 125 | MST increase (Mus musculus [27]): 0.01; MST increase (Mus musculus [28]): inactive; Survivor increase (Mus musculus [29]): inactive; Survivor increase (Mus musculus [30]): inactive; Survivor increase (Mus musculus [31]): inactive; Survivors (Mus musculus [32]): 0; Survivors (Mus musculus [33]): 2; Survivors (Mus musculus [34]): 2
Nc1ncnc2c1ncn2COC1COP(=O)(O)OC1 (centres undefined) | – | – | – | – | – | – | – | – | – | – | – | – | > 1000 | 600 | –
